Measured values published in ChEMBL document CHEMBL4152206, “Design, synthesis, cytotoxicity and mechanism of novel dihydroartemisinin-coumarin hybrids as potential anti-cancer agents” (Eur J Med Chem, 2018).

Each compound was assayed on HT-29 (assay: Cytotoxicity against human HT-29 cells after 96 hrs under hypoxic condition by MTT assay). Conditions: Homo sapiens, HT-29, 96 h; read-out: IC50.
Type: functional, cell-based
In short: (§1)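 MTT viability assay in HT-29 (high CA IX) and MDA-MB-231 (normal CA IX) cells under normoxic and hypoxic conditions; IC50 values reported.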
Work on `C[C@H]1[C@@H](Oc2ccc3c(C(F)(F)F)cc(=O)oc3c2)O[C@@H]2O[C@@]3(C)CC[C@H]4[C@H](C)CC[C@@H]1[C@@]24OO3` yielded an IC50 of 22.3 µM.
Work on `C[C@H]1[C@@H](O)O[C@@H]2O[C@@]3(C)CC[C@H]4[C@H](C)CC[C@@H]1[C@@]24OO3` [ARTENIMOL] yielded an IC50 of 18.5 µM.
`C[C@H]1[C@@H](OCCc2cn(CCCOc3ccc4c(C(F)(F)F)cc(=O)oc4c3)nn2)O[C@@H]2O[C@@]3(C)CC[C@H]4[C@H](C)CC[C@@H]1[C@@]24OO3` gave an IC50 of 4.29 µM.
`Cc1c(Cl)c(=O)oc2cc(O[C@H]3O[C@@H]4O[C@@]5(C)CC[C@H]6[C@H](C)CC[C@@H]([C@H]3C)[C@@]46OO5)ccc12` gave an IC50 of 0.41 µM.
For `C[C@H]1[C@@H](OCc2cn(-c3ccc4c(C(F)(F)F)cc(=O)oc4c3)nn2)O[C@@H]2O[C@@]3(C)CC[C@H]4[C@H](C)CC[C@@H]1[C@@]24OO3`, the IC50 was 5.33 µM.
`Cc1c(Cl)c(=O)oc2cc(-n3cc(CO[C@H]4O[C@@H]5O[C@@]6(C)CC[C@H]7[C@H](C)CC[C@@H]([C@H]4C)[C@@]57OO6)nn3)ccc12` showed an IC50 of 1.15 µM.
`Cc1cc(=O)oc2cc(OCCCO[C@H]3O[C@@H]4O[C@@]5(C)CC[C@H]6[C@H](C)CC[C@@H]([C@H]3C)[C@@]46OO5)ccc12` was tested, and the IC50 was 8.71 µM.
For `C[C@H]1[C@@H](OCCCOc2ccc3c(C(F)(F)F)cc(=O)oc3c2)O[C@@H]2O[C@@]3(C)CC[C@H]4[C@H](C)CC[C@@H]1[C@@]24OO3`, the IC50 was 1.19 µM.
`CC(=O)Nc1nnc(S(N)(=O)=O)s1` [ACETAZOLAMIDE] was tested, and the IC50 was greater than 100 µM.
With `COc1cccc2c1C(=O)c1c(O)c3c(c(O)c1C2=O)C[C@@](O)(C(=O)CO)C[C@@H]3O[C@H]1C[C@H](N)[C@H](O)[C@H](C)O1` [DOXORUBICIN] the IC50 was 0.25 µM.
Compound `Cc1c(C)c2ccc(OCCCO[C@H]3O[C@@H]4O[C@@]5(C)CC[C@H]6[C@H](C)CC[C@@H]([C@H]3C)[C@@]46OO5)cc2oc1=O` has an IC50 of 3.54 µM.
In the case of `CCOC(=O)c1cc2ccc(O[C@H]3O[C@@H]4O[C@@]5(C)CC[C@H]6[C@H](C)CC[C@@H]([C@H]3C)[C@@]46OO5)cc2oc1=O`, the IC50 is reported as 7.17 µM.
For `Cc1c(C)c2ccc(OCCCn3cc(CCO[C@H]4O[C@@H]5O[C@@]6(C)CC[C@H]7[C@H](C)CC[C@@H]([C@H]4C)[C@@]57OO6)nn3)cc2oc1=O`, the IC50 was 0.11 µM.

The compounds below were run on HT-29 (assay: Cytotoxicity against human HT-29 cells after 96 hrs under normoxic condition by MTT assay). Conditions: Homo sapiens, HT-29, 96 h; read-out: IC50.
Type: functional, cell-based
In short: as §1
For `C[C@H]1[C@@H](Oc2ccc3c(C(F)(F)F)cc(=O)oc3c2)O[C@@H]2O[C@@]3(C)CC[C@H]4[C@H](C)CC[C@@H]1[C@@]24OO3`, the IC50 was 11.1 µM.
With `C[C@H]1[C@@H](O)O[C@@H]2O[C@@]3(C)CC[C@H]4[C@H](C)CC[C@@H]1[C@@]24OO3` [ARTENIMOL] the IC50 was greater than 100 µM.
For `C[C@H]1[C@@H](OCCc2cn(CCCOc3ccc4c(C(F)(F)F)cc(=O)oc4c3)nn2)O[C@@H]2O[C@@]3(C)CC[C@H]4[C@H](C)CC[C@@H]1[C@@]24OO3`, the IC50 was 5.88 µM.
In the case of `Cc1c(Cl)c(=O)oc2cc(O[C@H]3O[C@@H]4O[C@@]5(C)CC[C@H]6[C@H](C)CC[C@@H]([C@H]3C)[C@@]46OO5)ccc12`, the IC50 is reported as 1.28 µM.
For `C[C@H]1[C@@H](OCc2cn(-c3ccc4c(C(F)(F)F)cc(=O)oc4c3)nn2)O[C@@H]2O[C@@]3(C)CC[C@H]4[C@H](C)CC[C@@H]1[C@@]24OO3`, the IC50 was 5.22 µM.
Work on `Cc1c(Cl)c(=O)oc2cc(-n3cc(CO[C@H]4O[C@@H]5O[C@@]6(C)CC[C@H]7[C@H](C)CC[C@@H]([C@H]4C)[C@@]57OO6)nn3)ccc12` yielded an IC50 of 4.27 µM.
Work on `Cc1cc(=O)oc2cc(OCCCO[C@H]3O[C@@H]4O[C@@]5(C)CC[C@H]6[C@H](C)CC[C@@H]([C@H]3C)[C@@]46OO5)ccc12` yielded an IC50 of 13.8 µM.
`C[C@H]1[C@@H](OCCCOc2ccc3c(C(F)(F)F)cc(=O)oc3c2)O[C@@H]2O[C@@]3(C)CC[C@H]4[C@H](C)CC[C@@H]1[C@@]24OO3` showed an IC50 of 4.57 µM.
`CC(=O)Nc1nnc(S(N)(=O)=O)s1` [ACETAZOLAMIDE] was tested, and the IC50 was greater than 100 µM.
`COc1cccc2c1C(=O)c1c(O)c3c(c(O)c1C2=O)C[C@@](O)(C(=O)CO)C[C@@H]3O[C@H]1C[C@H](N)[C@H](O)[C@H](C)O1` [DOXORUBICIN] showed an IC50 of 0.24 µM.
Compound `Cc1c(C)c2ccc(OCCCO[C@H]3O[C@@H]4O[C@@]5(C)CC[C@H]6[C@H](C)CC[C@@H]([C@H]3C)[C@@]46OO5)cc2oc1=O` has an IC50 of 8.71 µM.
`CCOC(=O)c1cc2ccc(O[C@H]3O[C@@H]4O[C@@]5(C)CC[C@H]6[C@H](C)CC[C@@H]([C@H]3C)[C@@]46OO5)cc2oc1=O` was tested, and the IC50 was 3.45 µM.
In the case of `Cc1c(C)c2ccc(OCCCn3cc(CCO[C@H]4O[C@@H]5O[C@@]6(C)CC[C@H]7[C@H](C)CC[C@@H]([C@H]4C)[C@@]57OO6)nn3)cc2oc1=O`, the IC50 is reported as 5 µM.

These compounds were tested on MDA-MB-231 (assay: Cytotoxicity against human MDA-MB-231 cells after 96 hrs under hypoxic condition by MTT assay). Conditions: Homo sapiens, MDA-MB-231, 96 h; read-out: IC50.
Type: functional, cell-based
In short: as §1
In the case of `C[C@H]1[C@@H](Oc2ccc3c(C(F)(F)F)cc(=O)oc3c2)O[C@@H]2O[C@@]3(C)CC[C@H]4[C@H](C)CC[C@@H]1[C@@]24OO3`, the IC50 is reported as 3.25 µM.
With `C[C@H]1[C@@H](O)O[C@@H]2O[C@@]3(C)CC[C@H]4[C@H](C)CC[C@@H]1[C@@]24OO3` [ARTENIMOL] the IC50 was 5.64 µM.
With `C[C@H]1[C@@H](OCCc2cn(CCCOc3ccc4c(C(F)(F)F)cc(=O)oc4c3)nn2)O[C@@H]2O[C@@]3(C)CC[C@H]4[C@H](C)CC[C@@H]1[C@@]24OO3` the IC50 was 6.58 µM.
`Cc1c(Cl)c(=O)oc2cc(O[C@H]3O[C@@H]4O[C@@]5(C)CC[C@H]6[C@H](C)CC[C@@H]([C@H]3C)[C@@]46OO5)ccc12` was tested, and the IC50 was 1.4 µM.
Compound `C[C@H]1[C@@H](OCc2cn(-c3ccc4c(C(F)(F)F)cc(=O)oc4c3)nn2)O[C@@H]2O[C@@]3(C)CC[C@H]4[C@H](C)CC[C@@H]1[C@@]24OO3` has an IC50 of 49.6 µM.
With `Cc1c(Cl)c(=O)oc2cc(-n3cc(CO[C@H]4O[C@@H]5O[C@@]6(C)CC[C@H]7[C@H](C)CC[C@@H]([C@H]4C)[C@@]57OO6)nn3)ccc12` the IC50 was 24.7 µM.
`Cc1cc(=O)oc2cc(OCCCO[C@H]3O[C@@H]4O[C@@]5(C)CC[C@H]6[C@H](C)CC[C@@H]([C@H]3C)[C@@]46OO5)ccc12` showed an IC50 of 22.9 µM.
`C[C@H]1[C@@H](OCCCOc2ccc3c(C(F)(F)F)cc(=O)oc3c2)O[C@@H]2O[C@@]3(C)CC[C@H]4[C@H](C)CC[C@@H]1[C@@]24OO3` was tested, and the IC50 was 8.86 µM.
In the case of `CC(=O)Nc1nnc(S(N)(=O)=O)s1` [ACETAZOLAMIDE], the IC50 is reported as greater than 100 µM.
For `COc1cccc2c1C(=O)c1c(O)c3c(c(O)c1C2=O)C[C@@](O)(C(=O)CO)C[C@@H]3O[C@H]1C[C@H](N)[C@H](O)[C@H](C)O1` [DOXORUBICIN], the IC50 was 5.98 µM.
`Cc1c(C)c2ccc(OCCCO[C@H]3O[C@@H]4O[C@@]5(C)CC[C@H]6[C@H](C)CC[C@@H]([C@H]3C)[C@@]46OO5)cc2oc1=O` gave an IC50 of 7.92 µM.
`CCOC(=O)c1cc2ccc(O[C@H]3O[C@@H]4O[C@@]5(C)CC[C@H]6[C@H](C)CC[C@@H]([C@H]3C)[C@@]46OO5)cc2oc1=O` was tested, and the IC50 was 2.85 µM.
Work on `Cc1c(C)c2ccc(OCCCn3cc(CCO[C@H]4O[C@@H]5O[C@@]6(C)CC[C@H]7[C@H](C)CC[C@@H]([C@H]4C)[C@@]57OO6)nn3)cc2oc1=O` yielded an IC50 of 33.2 µM.

What follows are compounds tested on MDA-MB-231 (assay: Cytotoxicity against human MDA-MB-231 cells after 96 hrs under normoxic condition by MTT assay). Conditions: Homo sapiens, MDA-MB-231, 96 h; read-out: IC50.
Type: functional, cell-based
In short: as §1
Compound `C[C@H]1[C@@H](Oc2ccc3c(C(F)(F)F)cc(=O)oc3c2)O[C@@H]2O[C@@]3(C)CC[C@H]4[C@H](C)CC[C@@H]1[C@@]24OO3` has an IC50 of 56.8 µM.
`C[C@H]1[C@@H](O)O[C@@H]2O[C@@]3(C)CC[C@H]4[C@H](C)CC[C@@H]1[C@@]24OO3` [ARTENIMOL] showed an IC50 of 47.1 µM.
`C[C@H]1[C@@H](OCCc2cn(CCCOc3ccc4c(C(F)(F)F)cc(=O)oc4c3)nn2)O[C@@H]2O[C@@]3(C)CC[C@H]4[C@H](C)CC[C@@H]1[C@@]24OO3` was tested, and the IC50 was 32.5 µM.
With `Cc1c(Cl)c(=O)oc2cc(O[C@H]3O[C@@H]4O[C@@]5(C)CC[C@H]6[C@H](C)CC[C@@H]([C@H]3C)[C@@]46OO5)ccc12` the IC50 was 50.5 µM.
In the case of `C[C@H]1[C@@H](OCc2cn(-c3ccc4c(C(F)(F)F)cc(=O)oc4c3)nn2)O[C@@H]2O[C@@]3(C)CC[C@H]4[C@H](C)CC[C@@H]1[C@@]24OO3`, the IC50 is reported as greater than 100 µM.
In the case of `Cc1c(Cl)c(=O)oc2cc(-n3cc(CO[C@H]4O[C@@H]5O[C@@]6(C)CC[C@H]7[C@H](C)CC[C@@H]([C@H]4C)[C@@]57OO6)nn3)ccc12`, the IC50 is reported as 50.5 µM.
In the case of `Cc1cc(=O)oc2cc(OCCCO[C@H]3O[C@@H]4O[C@@]5(C)CC[C@H]6[C@H](C)CC[C@@H]([C@H]3C)[C@@]46OO5)ccc12`, the IC50 is reported as 30 µM.
`C[C@H]1[C@@H](OCCCOc2ccc3c(C(F)(F)F)cc(=O)oc3c2)O[C@@H]2O[C@@]3(C)CC[C@H]4[C@H](C)CC[C@@H]1[C@@]24OO3` showed an IC50 of 13.6 µM.
`CC(=O)Nc1nnc(S(N)(=O)=O)s1` [ACETAZOLAMIDE] showed an IC50 greater than 100 µM.
In the case of `COc1cccc2c1C(=O)c1c(O)c3c(c(O)c1C2=O)C[C@@](O)(C(=O)CO)C[C@@H]3O[C@H]1C[C@H](N)[C@H](O)[C@H](C)O1` [DOXORUBICIN], the IC50 is reported as 1.07 µM.
`Cc1c(C)c2ccc(OCCCO[C@H]3O[C@@H]4O[C@@]5(C)CC[C@H]6[C@H](C)CC[C@@H]([C@H]3C)[C@@]46OO5)cc2oc1=O` gave an IC50 of 17.1 µM.
Work on `CCOC(=O)c1cc2ccc(O[C@H]3O[C@@H]4O[C@@]5(C)CC[C@H]6[C@H](C)CC[C@@H]([C@H]3C)[C@@]46OO5)cc2oc1=O` yielded an IC50 of 21.9 µM.
`Cc1c(C)c2ccc(OCCCn3cc(CCO[C@H]4O[C@@H]5O[C@@]6(C)CC[C@H]7[C@H](C)CC[C@@H]([C@H]4C)[C@@]57OO6)nn3)cc2oc1=O` was tested, and the IC50 was greater than 100 µM.
